Assay outcomes (PubChem BioAssay)
The list is not random: actives were taken first. Their share in the collection is about 1.5%.
ZTA DNA inh – blocks Epstein-Barr virus ZTA, an EBNA-1 counter-screen. P03206. ZTA-DNA binding, fluorescence polarization. inhibition, % at 11 µM. hit rate 0.15% among 320,000; in the data active = inhibition above about 33%
EBNA-1 inhibitor – EBNA-1 DNA-binding inhibitors, primary screen, biochemical, fluorescence polarization | inhibition, % at 14.8 µM | AID 1950, 2009 | hit rate 0.34% among 300,000; in the data active = inhibition above about 28%
LANA-H2B inh – blockers of LANA interaction with H2A/H2B – biochemical, FP readout, HTS, primary screen. Protein LANA1 (Human herpesvirus 8 type P (isolate GK18)), Q9QR71. cell-free LANA-H2A/H2B peptide, fluorescence polarization. inhibition, % (test concentration not listed). hit rate 0.6% among 320,000; in the data active = inhibition mostly above about 10%, no sharp cut-off; inactive = mostly below about 6.7%
A1 inh – caspase 3/7 activation in MEF A1-2A-BIM cells, primary screen, A1 inhibitor project, cell-based, luminescence, HTS. hit rate 0.066% among 330,000. caspase activation, % (test concentration not listed). Caspase-Glo 3/7 luminescence, 3 h; percent of clofoctol response, vehicle zero;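 active = over half of replicate activation scores above 10%, or exactly half above 10 with the replicate mean above 10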
HNF4A DNA FP – change in binding of human HNF4A to DNA, primary screen, biochemical, fluorescence polarization, FITC-DNA | activity change, % at 10 µM | hit rate 0.3% among 360,000 | 1 h | AID 1224865, 2016 | Hepatocyte nuclear factor 4-alpha (Homo sapiens), P41235; in the data active = activity change above about 30%, passing the limit was not always enough
CSN deneddyl inh – inhibitors of CSN-mediated cullin deneddylation, primary screen, biochemical, fluorescence polarization, uHTS; COP9 signalosome complex subunit 5 (Homo sapiens), Q92905; Purified CSN, SCF-Nedd8-OG deneddylation; inhibition, % at 12.5 µM; hit rate 0.38% among 360,000; AID 651999, 2013;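 active = pattern-corrected inhibition above about 35%, with an unprinted fluorescence ratio check between 0.5 and 1.5, limit read from the data, passing the limit was not always enough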
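Detection – fluorescence polarization · System – HEK293T-derived human Csn5 enzyme · Controls – substrate-only high control, full reaction low control · Timing – 90 min, room temperature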
EBNA-1 confirm – EBNA-1 DNA-binding inhibitors, retest, confirmation, biochemical, fluorescence polarization, triplicate | shares compounds with EBNA-1 inhibitor | Recombinant EBNA-1 DBD, Cy5-DNA fluorescence polarization | inhibition, % at 14.8 µM | hit rate 35% among 830;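 active = mean inhibition across replicates above a set limit taken from the earlier primary screen, cut at about 28% in these data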
ZTA counter trip – EBV Zta DNA binding inhibitors, counter-screen for EBNA-1 inhibitor project, biochemical, fluorescence polarization, triplicate; shares compounds with EBNA-1 inhibitor; Zta-ZRE DNA binding, Cy5 fluorescence polarization; inhibition, % at 11.1 µM; 830 tested, under 10 active; AID 2328, 2010;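 active = mean inhibition over triplicates above a set limit taken from the primary EBNA-1 screen, cut at about 37% in these data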;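 also: purified full length Zta protein with Cy5 labeled ZRE DNA probe; inhibitors lower polarization by freeing the labeled DNA probe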
Numbers stand for hits; - = inactive; . = no result given.

SMILES	ZTA DNA inh	EBNA-1 inhibitor	LANA-H2B inh	A1 inh	HNF4A DNA FP	CSN deneddyl inh	EBNA-1 confirm	ZTA counter trip
Cc1cc(C)c2c(-n3cccc3)c(C(=O)NNS(=O)(=O)c3ccc(Cl)cc3)sc2n1	-	30	-	-	-	-	-	-
Cc1cc(C)n(/N=C/c2c[nH]c3ccccc23)c(=O)c1C#N	-	27.8	-	-	-	-	-	-
CCn1c(SCCC(=O)O)nnc1-c1cccnc1	-	-	-	-	-	-	.	.
COC(=O)C1=C(C)NC2=C(C(=O)CCC2)C1c1ccc(-c2ccsc2C(=O)OC)o1 (stereo not drawn)	-	-	-	-	-	-	.	.
CCCCCCCCN1C(=O)[C@H](CC(=O)NCCCCc2ccccc2)C[C@@]2(C(=O)OCC)CCCC=C12	.	.	.	.	-	-	.	.
Cc1oc2cc(OC(C)C(=O)O)ccc2c(=O)c1Oc1ccccc1 (stereo not drawn)	-	-	-	-	-	-	.	.
CCOC(=O)Cc1csc(NC(=O)CSc2nc(C)cc(C)n2)n1	.	.	-	-	-	-	.	.
Oc1ccc(N=Nc2ccccc2C(F)(F)F)c2cccnc12	-	95	-	-	-	-	-	-
CS(=O)(=O)NNC(=O)c1csc(Cc2c(Cl)sc3ccc(Cl)cc23)n1	-	40	-	-	-	-	41	-
Cc1cccc(NC(=O)CN2C(=O)S/C(=C\c3cc(C)n(C)c3C)C2=O)c1	-	29.5	-	-	-	-	-	-
COc1ccc2nc(NC(=O)CSc3nnc(C)s3)sc2c1	-	28.7	-	-	-	-	-	-
CC(=O)C(/C=N/c1cc(-c2ccc(C)cc2)nn1-c1ccccc1)=C(\C)O	-	30.1	-	-	-	-	50.0	-
O=C(CSc1nc(=O)[nH]c2c1CCCC2)Nc1cc(C(F)(F)F)cc(C(F)(F)F)c1	-	-	-	-	-	-	.	.
CCN(C[C@H]1N[C@@](Cc2ccccc2)(C(=O)OC)[C@H]2C(=O)N(C)C(=O)[C@@H]12)C(=O)c1ccccc1	.	.	.	-	-	-	.	.
COc1ccc([C@@H]2CC(=O)c3c(O)cc(O)cc3O2)cc1O	-	-	-	-	-	-	.	.
O=C(NCCCCCCNC(=O)c1ccc(Br)s1)c1ccc(Br)s1	-	53.1	-	-	-	-	-	-
CCOc1ccc(NC(=O)CSc2nnnn2-c2ccc(C(N)=O)cc2)cc1	-	-	-	-	-	-	.	.
CCN(CCCNc1cc2c(c(N)c1S(=O)(=O)O)C(=O)c1ccccc1C2=O)c1ccccc1	.	.	.	.	-	-	.	.
O=C(NNC(=O)C1CCN(S(=O)(=O)c2ccc(Cl)cc2)CC1)c1ccc(S(=O)(=O)N2CCCCC2)cc1	-	31	-	-	-	-	-	-
O=C(c1ccc(CN2CCc3ccccc3C2)cc1)N1CCc2ccccc2C1	-	38.4	-	-	-	-	-	-
COc1ccc(C(=O)NCCCn2cccn2)cc1OC1CCN(C(C)=O)CC1	.	.	.	.	-	-	.	.
Cc1ccc2[nH]c3c(=O)n(Cc4ccco4)cnc3c2c1	-	51	-	-	-	-	55	-
O=C1S/C(=C\c2ccccc2)C(=O)N1CC(O)Cn1c2ccccc2c2ccccc21 (stereo not drawn)	-	30.0	-	-	-	-	-	-
CCCCOc1ccc(C(=O)Nn2c(-c3cccs3)nc3ccccc3c2=O)cc1	-	95	-	-	-	-	41	-
Cc1ncc([N+](=O)[O-])n1CCO	-	-	-	-	-	-	.	.
